Most compounds without a hit are left out; they make up all but 1.9% or so of the library.
Arrestin-AP2 inh: inhibitors of beta-arrestin/AP2 binding, primary screen, biochemical, GPCR trafficking, flow cytometry | FITC-arrestin peptide / GST-AP2 beads; AP2 beta2 appendage carries R879A mutation | inhibition, % at 10 µM | 340,000 compounds, 0.31% hits;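 active means inhibition above a set limit, near 3 SD of compounds lacking own fluorescence, cut at about 54% in these data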;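 further: plate controls were DMSO wells for no effect and 5 µM unlabelled arrestin peptide for full effect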
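System: GST-AP2 R879A glutathione beads; medium: PBS, Tween 20 0.05%, BSA 0.1%; reagent: fluorescein-tagged arrestin peptide at 50 nM final; schedule: pre-incubation 12 min, peptide binding 1 h, room temperature; detection: flow cytometry, FL1 (488/535 nm); read-out: inhibition as reduced fluorescein signal on beads, percent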
PLC-beta3 inh: human PLC-beta3 inhibitors, primary screen, biochemical, fluorescence; 1-phosphatidylinositol 4,5-bisphosphate phosphodiesterase beta-3 (Homo sapiens), Q01970; 370,000 compounds, 0.18% hits; inhibition, % at 12.2 µM; Purified PLC-beta3, fluorogenic substrate;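 further: 0% = median of compound wells on plate and 100% = full blocker control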
PLC-gamma1 inh: PLC-gamma1 enzyme inhibitors, primary screen, biochemical, fluorescence, purified enzyme; 1-phosphatidylinositol 4,5-bisphosphate phosphodiesterase gamma-1 (Homo sapiens), P19174; fluorogenic substrate; inhibition, % at 12.2 µM; 370,000 compounds, 0.84% hits; AID 720700, 2013; in the data active means inhibition above about 9.5%
procasp3 activ: activators of human procaspase-3 D3A mutant, primary screen, biochemical, absorbance, PC-3 D3A mutant, single concentration | Caspase-3 (Homo sapiens), P42574 | 330,000 compounds, 0.11% hits | recombinant procaspase-3 D3A, Ac-DEVD-pNA absorbance 405 nm | activation, % at 8.5 µM;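 active means activation above the mean of all tested compounds plus 3 SD, cut at about 21% in these data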;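 further: 0% = DMSO alone and 100% = DMSO wells spiked with extra 5 µM PC-3 D3A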
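Technique: 405 nm absorbance of p-nitroaniline, reads at 0 and 120 min; Test system: Procaspase-3 D3A mutant; Incubation: 1 h enzyme-compound preincubation, then 2 h substrate reaction, 25 °C; Repeats: singlicate, each compound tested once; Benchmarks: low control DMSO wells, high control DMSO plus 5 µM PC-3 D3A.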
sPLA2-III inh: human group III sPLA2 inhibitors, primary screen, biochemical, QFRET, BODIPY PC-A2 liposome substrate. inhibition, % at 12.2 µM. AID 743126, 2013. Group 3 secretory phospholipase A2 (Homo sapiens), Q9NZ20. 370,000 compounds, 0.56% hits. QFRET BODIPY PC-A2 liposome hydrolysis, fluorescence;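 active means inhibition above mean plus 3 SD of compounds lying within the high and low control bounds, cut at about 19% in these data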;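 further: 0% = median of test compound wells and 100% = no enzyme DMSO wells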
proCasp7 act: procaspase-7 activators, primary screen, counter-screen for procaspase-3 activator project, biochemical, absorbance, HTS, human. activation, % at 8.5 µM. 330,000 compounds, 0.093% hits. recombinant procaspase-7, Ac-DEVD-pNA absorbance 405 nm; D23A/D198A/D206A triple mutant, cannot self-cleave; scale: DMSO 0, 5 µM enzyme 100. Caspase-7 (Homo sapiens), P55210;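 active means percent activation above the screen-wide mean plus 3 SD, cut at about 25% in these data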
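Test system: Procaspase-7 triple mutant (PC-7 D3A). Also added: Ac-DEVD-pNA substrate, 400 µM as added. Schedule: 1 h enzyme–compound preincubation and 2 h substrate reaction, both 25 °C. Signal: p-Nitroaniline absorbance at 405 nm, read at 0 and 120 min. Control set: low DMSO alone, high DMSO plus 5 µM PC-7.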
PLCgamma1 ctr: PLC-gamma1 enzyme inhibitors, counter-screen for PLC-beta3 inhibitor project, biochemical, fluorescence; 3,300 compounds, 3.1% hits; shares compounds with PLC-gamma1 inh; inhibition, % at 12.3 µM; purified PLC-gamma1, fluorogenic substrate; AID 743258, 2014; in the data active means inhibition above about 9.5%
PLCb3 confirm: PLC-beta3 inhibitor confirmation, biochemical, fluorescence, purified enzyme | shares compounds with PLC-gamma1 inh | fluorogenic substrate fluorescence | inhibition, % at 12.3 µM | 3,300 compounds, 1% hits | AID 743261, 2014
An asterisk follows results filed as active. Unless noted, no stated cut-off is given here; in the data, active means inhibition above about 11%; inactive means the rest.

What do the screens show for `CC1C=CC=CCCC=CC=CC=CC=CC(OC2O[C@H](C)[C@@H](O)[C@H](N)[C@@H]2O)CC(O)C(C(=O)O)C(O)CC(=O)CC(O)C(O)CCC(O)CC(O)CC(O)CC(=O)OC(C)C(C)C1O` (stereo not given in full)?
PLC-beta3 inh: -32; PLC-gamma1 inh: -26; sPLA2-III inh: -11

What do the screens show for `CSc1cnn(CCC#N)c(=O)n1`?
PLC-beta3 inh: 4; PLC-gamma1 inh: 12*; sPLA2-III inh: 17; PLCgamma1 ctr: -6; PLCb3 confirm: 0

What do the screens show for `CCN(C(=O)COC(=O)c1ccc(OCc2c(C)noc2C)cc1)c1ccccc1`?
Arrestin-AP2 inh: -1; PLC-beta3 inh: 2; PLC-gamma1 inh: 14*; procasp3 activ: -7; sPLA2-III inh: -11; proCasp7 act: 5; PLCgamma1 ctr: -1; PLCb3 confirm: 0

How did CC(C)CN1C(=O)C[C@]2(C(=O)N(C)c3ccc(NC(=O)c4cc(F)ccc4F)cc32)C1c1ccccc1 (stereo not given in full) do in these assays?
PLC-beta3 inh: 1; PLC-gamma1 inh: -1; sPLA2-III inh: -8

Results for COc1ccccc1C(=O)CSc1nnc(-c2ccncc2)n1-c1ccc(Cl)cc1 ?
PLC-beta3 inh: 1; PLC-gamma1 inh: 1; sPLA2-III inh: -5

Results for CCCc1n[nH]c2c1C(=O)CC(C)(C)C2 ?
Arrestin-AP2 inh: -6; PLC-beta3 inh: 8; PLC-gamma1 inh: 11*; procasp3 activ: -7; sPLA2-III inh: 6; proCasp7 act: -4; PLCgamma1 ctr: -3; PLCb3 confirm: -1

How did O=C(NCC1CCCO1)C(c1cccnc1)N(C(=O)Cc1cccs1)c1cccnc1 (stereo not given) do in these assays?
Arrestin-AP2 inh: 0; PLC-beta3 inh: 13*; PLC-gamma1 inh: 11*; procasp3 activ: 6; sPLA2-III inh: 8; proCasp7 act: 3; PLCgamma1 ctr: -9; PLCb3 confirm: -4

Results for Cc1ccc(OCCn2c(CCNC(=O)C3CCCCCC3)nc3ccccc32)cc1 ?
PLC-beta3 inh: 12*; PLC-gamma1 inh: 17*; sPLA2-III inh: 2; PLCgamma1 ctr: 9.6*; PLCb3 confirm: 6

How did COc1ccc(OC)c(CN2CCN(C(=O)c3cc4ccccc4cc3O)CC2)c1 do in these assays?
Arrestin-AP2 inh: -2; PLC-beta3 inh: -72; PLC-gamma1 inh: -47; procasp3 activ: 2; sPLA2-III inh: -53; proCasp7 act: -5

Results for Cc1cc(OCCCC(=O)NCCc2ccccn2)ccc1Cl ?
Arrestin-AP2 inh: 25; PLC-beta3 inh: -6; PLC-gamma1 inh: 9.5*; procasp3 activ: 3; sPLA2-III inh: 3; proCasp7 act: 3; PLCgamma1 ctr: -2; PLCb3 confirm: -2

How did O=C(Nc1cc(Cl)ccc1Cl)C1CCCO1 (stereo not given) do in these assays?
Arrestin-AP2 inh: 7; PLC-beta3 inh: 0; PLC-gamma1 inh: 3; procasp3 activ: -4; sPLA2-III inh: -2; proCasp7 act: 10

Screening data deposited in PubChem by several laboratories.
